CHOP inhibitor – blocks CHOP induction under ER stress | inhibition, % at 10 µM | CHO-K1 CHOP-promoter luciferase, tunicamycin-induced, 15-18 h | AID 2732 | 220,000 tested, 3.8% active;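 active = compounds that reduced the stress-induced luciferase reporter signal by more than about 70% of percent inhibition, limit read from the data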;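 note: 0% = tunicamycin plus vehicle and 100% = wells without tunicamycin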
VLA-4 inh – inhibition in a human VLA-4 binding assay | P13612 | VLA-4 expressing cells, ligand binding flow cytometry | inhibition, % (about 7 µM as worked out from the volumes in the protocol) | 330,000 tested, 0.2% active | AID 2557; in the data active = inhibition above about 50%
Target sequence (P13612 whole entry, looked up): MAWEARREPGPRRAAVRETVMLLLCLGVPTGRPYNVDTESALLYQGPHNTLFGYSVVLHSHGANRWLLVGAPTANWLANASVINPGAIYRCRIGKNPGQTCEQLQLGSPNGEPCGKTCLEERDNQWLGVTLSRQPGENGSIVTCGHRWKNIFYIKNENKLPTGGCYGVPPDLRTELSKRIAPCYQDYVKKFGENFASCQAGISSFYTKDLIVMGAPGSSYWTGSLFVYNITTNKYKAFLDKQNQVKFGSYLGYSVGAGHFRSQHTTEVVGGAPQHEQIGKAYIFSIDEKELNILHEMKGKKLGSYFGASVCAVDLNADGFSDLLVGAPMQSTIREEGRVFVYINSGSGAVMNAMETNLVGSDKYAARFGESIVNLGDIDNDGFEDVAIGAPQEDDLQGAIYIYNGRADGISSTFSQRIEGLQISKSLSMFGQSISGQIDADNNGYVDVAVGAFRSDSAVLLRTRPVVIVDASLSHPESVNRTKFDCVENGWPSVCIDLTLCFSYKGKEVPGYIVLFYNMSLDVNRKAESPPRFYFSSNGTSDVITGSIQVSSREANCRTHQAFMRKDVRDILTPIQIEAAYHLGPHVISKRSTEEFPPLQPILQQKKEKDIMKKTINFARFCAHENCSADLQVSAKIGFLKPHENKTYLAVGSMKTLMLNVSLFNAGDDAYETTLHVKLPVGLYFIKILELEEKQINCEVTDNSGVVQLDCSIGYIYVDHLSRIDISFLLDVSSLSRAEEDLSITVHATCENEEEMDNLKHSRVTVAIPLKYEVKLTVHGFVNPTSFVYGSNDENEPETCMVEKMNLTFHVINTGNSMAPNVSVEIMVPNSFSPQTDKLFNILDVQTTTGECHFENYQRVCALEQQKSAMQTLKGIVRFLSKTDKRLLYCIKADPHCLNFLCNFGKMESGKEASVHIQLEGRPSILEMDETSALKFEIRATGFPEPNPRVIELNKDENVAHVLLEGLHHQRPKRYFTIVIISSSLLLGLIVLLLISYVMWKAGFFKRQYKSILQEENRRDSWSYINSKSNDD
XBP1 UPR activ – activators of adaptive arm of unfolded protein response (XBP1); CHO-XBP1 luciferase reporter, IRE1-XBP1 UPR activation, luminescence; percent of tunicamycin response, DMSO as zero; activation, % at 20 µM; 330,000 tested, 0.33% active; AID 463104;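 active = versus positive control, 20 µM dose yields 30% or more activation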;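 note: 100% = tunicamycin at 10 µg/mL and 0% = DMSO only wells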
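Material: CHO cell line with stable XBP1 luciferase reporter; schedule: 16-18 h cell attachment at 37 °C, then 6 h compound exposure; signal: glow luminescence from Steady-Glo reagent; medium: serum-containing F12 medium, 10% FBS; benchmarks: tunicamycin 10 µg/mL and vehicle-only wells; read-out: percent activation relative to tunicamycin reference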
Beta2AR agonist – human beta-2 adrenergic receptor agonism by FAP; 340,000 tested, 0.43% active; P07550; Am2.2-beta2AR cells, FAP receptor internalization, flow cytometry; response, % (test concentration not listed);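 active = response above a set limit, near 3 SD of response in nonfluorescent compounds, cut at about 42% in these data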
CHOP UPR activ – activators of apoptotic arm of unfolded protein response (CHOP); CHO-CHOP luciferase reporter, UPR activation, luminescence; percent of tunicamycin response over DMSO baseline; 330,000 tested, 0.34% active; activation, % at 10 µM; AID 449763;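 active = at 10 µM dose, activation of 40% or more, normalized to positive control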;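 note: 100% = tunicamycin at 10 µg/mL and 0% = DMSO alone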
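assay system = CHO CHOP reporter cells | amount = 500 CHO-CHOP cells per well | buffer or medium = F12 with 10% FBS | incubation = 16-18 h cell attachment, then 6 h compound exposure, 37 °C | detection = luminescence read with Steady-Glo | read-out = percent activation relative to tunicamycin control | controls = tunicamycin high control, DMSO low control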
VLA-4 allo CP – human VLA-4 allosteric modulation in cherry picked compounds; shares compounds with VLA-4 inh; U937 cells, HUTS-21 LIBS mAb binding, flow cytometry; LDV ligand present at threefold Kd; inhibition, % at 6.7 µM; 1,300 tested, 2% active; AID 2813; in the data active = inhibition above about 40%;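 note: 0% = ligand without compound and 100% = no ligand background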
An asterisk follows results filed as active; / = no result given; ! = not active in a repeat. Shown is part of a subset that was picked to be rich in hits.

SMILES	CHOP inhibitor	VLA-4 inh	XBP1 UPR activ	Beta2AR agonist	CHOP UPR activ	VLA-4 allo CP
Cc1cccc(NC(=O)C2C3C=CC(O3)C2C(=O)O)c1C (stereo unspecified)	/	17	-3	6	2	/
CC(=O)Nc1ccc(NC(=O)CCC(=O)OCC(=O)c2ccc(F)cc2)cc1	/	2	-3	3	0	/
CC1CN(CCOCCSc2ccccc2)CC(C)O1 (stereo unspecified)	10	46	-3	2	-2	2
C/C(=N\NC(=O)c1ccc(NS(=O)(=O)c2cccs2)cc1)c1ccc2c(c1)OCO2	1	0	-1	2	1	/
CCCC[C@@H]1CNC(=O)C(=O)N1CCCc1cc(OC)c(OC)c(OC)c1	18	58*	1	3	1	-1
COc1ccc(S(=O)(=O)NCC(=O)O)cc1C(=O)NC1CCCCC1	17	41	0	0	-2	-7
CCOc1ccc(NC(=O)CCC(=O)Oc2ccc(C)cc2)cc1	/	4	0	1	1	/
C[C@H]1COC(=O)[C@H](Cc2ccc(F)cc2)C/C=C\C[C@H](CC(=O)N(CCO)Cc2ccccc2)C(=O)N1	/	113*	1	2	1	6
O=C(Nc1ccsc1C(=O)O)c1cccc(C(F)(F)F)c1	/	40	-1	5	4	-17
CC1CC(C)CN(S(=O)(=O)c2ccc(C(=O)Nc3nnc(C4CC4)o3)cc2)C1 (stereo unspecified)	/	1	-2	8	-1	/
Cc1ccccc1C(=O)N1CCC(C(=O)Nc2ccccn2)CC1	/	51*	2	-5	-2	-1
COc1ccc2cc(C=NS(=O)(=O)c3ccc(C)cc3)n(C)c2c1	/	0	0	5	-1	/
COCCN1C2=C(C(=O)CC(C)(C)C2)C(c2ccc(OC)c(OC)c2)C2=C1CC(C)(C)CC2=O	/	2	-2	-1	0	/
CCOc1ccc(NC(=O)COC(=O)c2c(OC)cccc2OC)cc1	-7	-6	-1	-3	3	-16
O=C(Nc1cccc(Cl)c1)OCc1cncs1	22	0	1	-6	-1	4
CCOc1cc(/C=C2\C(=N)N3N=C(S(C)(=O)=O)SC3=NC2=O)ccc1OCCOc1cccc(OC)c1	/	43	-4	4	-1	-13
N=C1S/C(=C\c2cccc3ccccc23)C(=O)N1c1ccc(F)cc1	99*	3	4	1	2	/
CCCc1ccc(C(=O)N2CCN(c3ccccc3OCC)CC2)cc1	71*	-2	-2	-4	-3	/
CCCCn1c(N)c(N(CC(C)C)C(=O)CSCc2c(C)noc2C)c(=O)[nH]c1=O	/	1	3	5	1	/
O=C(Nc1ccc(Cl)cc1Cl)c1cc2ccccc2o1	/	-33	-1	-3	5	/
CC(C)NC(=O)Cn1cc(C(=O)C(=O)N2CCOCC2)c2ccccc21	/	4	-5	-5	2	7
OC1C(O)C(O)C(O)C(O)C1O (stereo unspecified)	/	51*!	-6	2	-1	3
N#Cc1c(SCC(=O)O)nc(-c2ccccc2)c2c1CCCC2	47	94*	2	0	-2	0
O=S(=O)(Nc1ncccn1)c1cc(Cl)ccc1Cl	/	-1	-2	0	0	-7
Cn1c(=S)oc2ccccc21	7	14	-1	-9	2	/
CCn1cc(C(=O)N[C@@H](CCSC)C(=O)NCCCO)c(=O)c2cc3c(cc21)OCO3	/	40	2	-1	-3	4
Cc1ccc(NS(=O)(=O)c2ccc(-c3cnc(C4CC4)o3)cc2)c(C)c1	/	55*	5	21	3	47*
O=C(Nc1ccc(S(=O)(=O)Nc2nccs2)cc1)c1ccc(N2C(=O)c3ccccc3C2=O)cc1	-26	38	0	1	-1	/

Assay outcomes: PubChem BioAssay, several laboratories
